The values that follow come from ChEMBL document CHEMBL4732138, “Evaluation of the Structure-Activity Relationship of Microtubule-Targeting 1,2,4-Triazolo[1,5-a]pyrimidines Identifies New Candidates for Neurodegenerative Tauopathies” (J Med Chem, 2021).

Type in all cases: cell-based
The target in assay [1] is T1, Tubulin (Homo sapiens) (UniProt P68371+Q9H4B7+P0DPH7+P68366+Q13509+Q71U36+P04350+Q3ZCM7+P07437+P68363+Q9BQE3+Q6PEY2+Q13885+Q9BVA1+Q9BUF5). Kind of assay: Stabilization of microtubules in human QBI293 cells assessed as fold change in acetylated tubulin levels at 1 uM after 4 hrs by ELISA relative to DMSO. In outline:
(§1)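 QBI293 cells were grown in DMEM with 10% FBS, 2 mM L-glutamine and penicillin/streptomycin, then plated at 6 × 10^5 cells/well and left overnight. Medium was replaced with fresh medium holding vehicle (DMSO) or compound, and cells were incubated 4 h. Whole-cell extract supernatants were protein-normalized by BCA assay. AcTub and α-tubulin were quantified by ELISA against standard curves. Values are fold-change over DMSO, analysed by one-way ANOVA.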
(In general: ELISA stands for enzyme-linked immunosorbent assay.)

Assay [2] addresses T1, Tubulin (Homo sapiens). The assay can be described thus: Stabilization of microtubules in human QBI293 cells assessed as fold change in acetylated tubulin levels at 10 uM after 4 hrs by ELISA relative to DMSO. In outline: as §1
Assay [3] deals with T1, Tubulin (Homo sapiens). The assay can be described thus: Stabilization of microtubules in human QBI293 cells assessed as fold change in alpha tubulin levels at 1 uM after 4 hrs by ELISA relative to DMSO. In outline:
as §1

The target of assay [4] is T1, Tubulin (Homo sapiens). The assay can be described thus: Stabilization of microtubules in human QBI293 cells assessed as fold change in alpha tubulin levels at 10 uM after 4 hrs by ELISA relative to DMSO. In a few lines:
as §1

Assay [5] addresses T1, Tubulin (Homo sapiens). Kind of assay: Stabilization of microtubules in human QBI293 cells assessed as fold change in acetylated tubulin levels at 1 uM after 4 hrs by ELISA relative to cevipabulin.
Assay [6] concerns the target T1, Tubulin (Homo sapiens). The assay can be described thus: Stabilization of microtubules in human QBI293 cells assessed as fold change in acetylated tubulin levels at 10 uM after 4 hrs by ELISA relative to cevipabulin.
For assay [7], the target named is T1, Tubulin (Homo sapiens). The assay can be described thus: Stabilization of microtubules in human QBI293 cells assessed as increase in acetylated tubulin levels after 4 hrs by ELISA. In outline: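 QBI293 cells are grown in DMEM with 10% FBS, 2 mM L-glutamine and penicillin/streptomycin, plated at 6 × 10^5 cells/well and incubated overnight. […] Acetyl- and total α-tubulin in whole-cell extract supernatants are measured by ELISA against standard curves, with protein by BCA. Values are fold-change over DMSO; AcTub is also given relative to 100 nM cevipabulin positive control. Significance is by one-way ANOVA.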

Molecules are shown by their SMILES.

Consider `C[C@H](Nc1c(-c2c(F)cc([S+](C)[O-])cc2F)c(Cl)nc2ncnn12)C(F)(F)F` (stereo not given in full), for which the fold change (FC) was found to be 0.84 in assay [1]; 0.87 in assay [2]; 0.96 in assay [3]; 0.93 in assay [4]; 0.21 in assay [5]; 0.21 in assay [6].
`CC(C)[C@@H](C)Nc1c(-c2ccc(C#N)cc2F)c(Cl)nc2ncnn12` (stereo in doubt; 68): the fold change (FC) turned out to be 2.15 in assay [1]; 2.29 in assay [2]; 0.95 in assay [3]; 0.92 in assay [4]; 0.47 in assay [5]; 0.5 in assay [6].
Consider `C[C@H](Nc1c(-c2ccccc2F)c(Cl)nc2ncnn12)C(F)(F)F`, for which the fold change (FC) in assay [1] is 1.73; in assay [2], 3.56; in assay [3], 1.09; in assay [4] it was 1.05; in assay [5], 0.13; in assay [6] it was 0.26. Also, in assay [7], the Activity entry was “Dose-dependent effect”.
As to `Fc1cc(F)c(-c2c(Cl)nc3ncnn3c2NC2CCCC2)c(F)c1`, the fold change (FC) is 2.03 in assay [1]; 4.83 in assay [2]; 1.03 in assay [3]; 0.98 in assay [4]; 0.27 in assay [5]; 0.45 in assay [6]. Further, the Activity entry in assay [7] was “Dose-dependent effect”.
In the case of `Fc1cc(F)c(-c2c(Cl)nc3ncnn3c2NC2CC2)c(F)c1`, the fold change (FC) in assay [1] amounted to 1.17; in assay [2], 1.27; in assay [3] it was 1.2; in assay [4] it was 1.26; in assay [5], 0.07; in assay [6], 0.07.
As for `CC(C)Nc1c(-c2c(F)cc(F)cc2F)c(Cl)nc2ncnn12`, the fold change (FC) in assay [1] came out at 1.15; in assay [2] it was 2.01; in assay [3], 0.92; in assay [4], 0.98; in assay [5], 0.15; in assay [6] it was 0.27. The Activity result in assay [7] is “Dose-dependent effect”.
In the case of `C[C@H](Nc1c(-c2cc(F)cc(F)c2)c(Cl)nc2ncnn12)C(F)(F)F`, the fold change (FC) was 1.52 in assay [1]; 3.97 in assay [2]; 1.12 in assay [3]; 1.12 in assay [4]; 0.12 in assay [5]; 0.3 in assay [6]. Also, in assay [7], the Activity result is “Dose-dependent effect”.
`C[C@H](Nc1c(-c2c(F)cc(C#N)cc2F)c(Cl)nc2ncnn12)C(F)(F)F`: the fold change (FC) in assay [1] was 1.9; in assay [2] it was 3.56; in assay [3] it was 0.94; in assay [4], 0.95; in assay [5] it was 0.27; in assay [6] it was 0.51. For the same molecule, in assay [7], the Activity result is “Dose-dependent effect”.
As to `C[C@H](Nc1c(-c2c(F)cccc2F)c(Cl)nc2ncnn12)C(F)(F)F`, the fold change (FC) amounted to 2.2 in assay [1]; 5.28 in assay [2]; 1.06 in assay [3]; 1.02 in assay [4]; 0.16 in assay [5]; 0.39 in assay [6]. The Activity entry in assay [7] is “Dose-dependent effect”.
As for `C[C@H](Nc1c(-c2cc(F)ccc2F)c(Cl)nc2ncnn12)C(F)(F)F`, the fold change (FC) in assay [1] came out at 1.4; in assay [2], 4.1; in assay [3] it was 1.05; in assay [4], 0.9; in assay [5], 0.07; in assay [6], 0.22. Also, the Activity result in assay [7] was “Dose-dependent effect”.
For `CC(C)[C@H](C)Nc1c(-c2c(F)cc(F)cc2F)c(Cl)nc2ncnn12`, the Activity entry in assay [7] was “Dose-dependent effect”.
Take `C[C@H](Nc1c(-c2c(F)cc([S@@+]([O-])CCCN(C)C)cc2F)c(Cl)nc2ncnn12)C(F)(F)F`: the fold change (FC) in assay [1] was found to be 1.49; in assay [2] it was 1.39; in assay [3], 1.22; in assay [4], 0.98; in assay [5] it was 0.34; in assay [6], 0.32.
In the case of `CC(Oc1c(-c2c(F)cc(F)cc2F)c(Cl)nc2ncnn12)C(F)(F)F` (stereo not given), the fold change (FC) stood at 0.91 in assay [1]; 1.01 in assay [2]; 1.03 in assay [3]; 1.04 in assay [4]; 0.19 in assay [5]; 0.21 in assay [6].
Consider `C[C@H](Nc1c(-c2c(F)cc(N)cc2F)c(Cl)nc2ncnn12)C(F)(F)F`, for which the fold change (FC) in assay [1] was found to be 0.94; in assay [2], 0.69; in assay [3] it was 0.97; in assay [4], 0.96; in assay [5], 0.17; in assay [6] it was 0.13.
With `N#Cc1cc(F)c(-c2c(Cl)nc3ncnn3c2N2CCCCCCC2)c(F)c1`, the fold change (FC) in assay [1] is 3.24; in assay [2] it was 4.4; in assay [3], 1.01; in assay [4] it was 0.99; in assay [5] it was 0.58; in assay [6] it was 0.79.
For `CCCNc1c(-c2c(F)cc(F)cc2F)c(Cl)nc2ncnn12`, the fold change (FC) was 1.15 in assay [1]; 1.14 in assay [2]; 1.14 in assay [3]; 0.86 in assay [4]; 0.27 in assay [5]; 0.26 in assay [6].
For `CC(C)(C)CNc1c(-c2c(F)cc(F)cc2F)c(Cl)nc2ncnn12`, in assay [7], the Activity result is “Dose-dependent effect”.
As to `C[C@H](Nc1c(-c2c(F)cc(S(=O)(=O)CCCN(C)C)cc2F)c(Cl)nc2ncnn12)C(F)(F)F`, the fold change (FC) is 1.13 in assay [1]; 1.08 in assay [2]; 0.7 in assay [3]; 1.07 in assay [4]; 0.24 in assay [5]; 0.23 in assay [6].
Regarding `C[C@H](Nc1c(-c2c(F)cc(S(C)(=O)=O)cc2F)c(Cl)nc2ncnn12)C(F)(F)F`, the fold change (FC) in assay [1] worked out at 1.21; in assay [2], 1.23; in assay [3], 1.03; in assay [4] it was 1.02; in assay [5] it was 0.19; in assay [6], 0.19.
Consider `Nc1c(-c2c(F)cc(F)cc2F)c(Cl)nc2ncnn12`, for which the fold change (FC) in assay [1] came out at 1.18; in assay [2], 1.12; in assay [3] it was 1.08; in assay [4], 1.05; in assay [5], 0.09; in assay [6], 0.08.
Consider `C[C@H](Nc1c(-c2c(F)cc(F)cc2F)c(Cl)nc2ncnn12)C(F)(F)F`, for which, in assay [7], the Activity entry was “Dose-dependent effect”.
As to `C[C@H](Nc1c(-c2ccc(C#N)cc2F)c(Cl)nc2ncnn12)C(F)(F)F`, the fold change (FC) in assay [1] amounted to 2.01; in assay [2], 3.64; in assay [3] it was 1; in assay [4], 1; in assay [5] it was 0.37; in assay [6], 0.67.
As to `CC(C)[C@@H](C)Nc1c(-c2ccc(C#N)cc2F)c(Cl)nc2ncnn12` (stereo in doubt; 67), the fold change (FC) stood at 2.79 in assay [1]; 3.42 in assay [2]; 0.99 in assay [3]; 0.93 in assay [4]; 0.61 in assay [5]; 0.75 in assay [6].
Turning to `C[C@H](Nc1c(-c2c(F)cc(F)cc2F)c(Cl)nc2ncnn12)C(C)(C)C`, the Activity entry in assay [7] was “Dose-dependent effect”.
Consider `C[C@H](Nc1c(Cc2c(F)cc(F)cc2F)c(Cl)nc2ncnn12)C(F)(F)F`, for which the fold change (FC) in assay [1] amounted to 1.26; in assay [2], 1.43; in assay [3], 1.01; in assay [4], 1.05; in assay [5], 0.09; in assay [6] it was 0.1.
Regarding `Oc1c(-c2c(F)cc(F)cc2F)c(Cl)nc2ncnn12`, the fold change (FC) in assay [1] was found to be 1.04; in assay [2], 1.03; in assay [3], 1.06; in assay [4] it was 1.02; in assay [5] it was 0.17; in assay [6], 0.17.
Take `Fc1cc(F)c(-c2c(Cl)nc3ncnn3c2Nc2ccccc2)c(F)c1`: the fold change (FC) in assay [1] turned out to be 1.14; in assay [2], 1.05; in assay [3] it was 1.1; in assay [4], 0.96; in assay [5] it was 0.09; in assay [6], 0.08.
In the case of `CC(C)[C@@H](Nc1c(-c2c(F)cc(F)cc2F)c(Cl)nc2ncnn12)C(F)(F)F`, in assay [7], the Activity result was “Dose-dependent effect”.
